Drawing on ChEMBL document CHEMBL3045357, “DNA adducts as biomarkers for oxidative and genotoxic stress from pesticides in crop plants” (J Agric Food Chem, 2008), this text covers Activity for one compound.

Molecules are shown by their SMILES.

Assay type in all cases: organism-based
Holding throughout (conditions): in vivo, other, 336 h

The subject of data set [1] is Glycine max. The data set can be described thus: Genotoxicity in Glycine max (soybean) exposed to compound through spray 4 times over 2 weeks assessed as relative adduct level A2 measured per 10^9 nucleotides using [32P]labeling based autoradiography relative to untreated control. Summed up:
(§1)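 Plants (2–6 weeks grown), groups of 2–4, sprayed 4 times over 2 weeks with formulations diluted per label (chlorothalonil 1:256, carbaryl 1:64 in water); controls water-sprayed. DNA from 1 g leaf via DNeasy Maxi kit. 10 µg DNA digested with micrococcal nuclease/spleen phosphodiesterase (4 h, 37 °C), NP1-enriched (45 min, 37 °C), labelled with [γ-32P]ATP/T4 kinase (45 min, 37 °C).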

Data set [2] concerns Phaseolus vulgaris. Put plainly: Genotoxicity in Phaseolus vulgaris (bush beans) exposed to compound through spray 4 times over 2 weeks assessed as relative adduct level A6 measured per 10^9 nucleotides using [32P]labeling based autoradiography relative to untreated control. The method in brief:
as §1

Data set [3] has as its system Cucumis sativus. Put plainly: Genotoxicity in Cucumis sativus (cucumber) exposed to compound through spray 4 times over 2 weeks assessed as relative adduct level A3 measured per 10^9 nucleotides using [32P]labeling based autoradiography relative to untreated control. The method in brief: as §1
The subject of a further data set is Vitis vinifera. The data set can be described thus: Genotoxicity in Vitis vinifera exposed to compound through spray 4 times over 2 weeks assessed as relative adduct level A3 measured per 10^9 nucleotides using HX-dG internal standard using [32P]labeling based autoradiography relative to untreated control. Summed up: as §1
Data set [4] has as its system Glycine max. Put plainly: Genotoxicity in Glycine max (soybean) exposed to compound through spray 4 times over 2 weeks assessed as HNE-dG adducts measured per 10^9 nucleotides using [32P]labeling based autoradiography (reference value: 2 no unit). The method in brief:
as §1

In data set [5] the test system is Phaseolus vulgaris. Put plainly: Genotoxicity in Phaseolus vulgaris (bush beans) exposed to compound through spray 4 times over 2 weeks assessed as relative adduct level A2 measured per 10^9 nucleotides using HX-dG internal standard using [32P]labeling based autoradiography relative to untreated control. Summed up: as §1
Data set [6] concerns Cucurbita pepo. The data set can be described thus: Genotoxicity in Cucurbita pepo (pumpkin) exposed to compound through spray 4 times over 2 weeks assessed as relative adduct level A2 measured per 10^9 nucleotides using [32P]labeling based autoradiography relative to untreated control. Summed up:
as §1

Data set [7] relates to Cucurbita pepo. Put plainly: Genotoxicity in Cucurbita pepo (pumpkin) exposed to compound through spray 4 times over 2 weeks assessed as relative adduct level A6 measured per 10^9 nucleotides using [32P]labeling based autoradiography relative to untreated control. Summed up: as §1
The test system of data set [8] is Glycine max. The data set can be described thus: Genotoxicity in Glycine max (soybean) exposed to compound through spray 4 times over 2 weeks assessed as relative adduct level A1 measured per 10^9 nucleotides using [32P]labeling based autoradiography relative to untreated control. The method in brief: as §1
Data set [9] has as its system Phaseolus vulgaris. The data set can be described thus: Genotoxicity in Phaseolus vulgaris (bush beans) exposed to compound through spray 4 times over 2 weeks assessed as relative adduct level A3 measured per 10^9 nucleotides using [32P]labeling based autoradiography relative to untreated control. The method in brief:
as §1

Data set [10] concerns Cucumis sativus. The data set can be described thus: Genotoxicity in Cucumis sativus (cucumber) exposed to compound through spray 4 times over 2 weeks assessed as relative adduct level A1 measured per 10^9 nucleotides using HX-dG internal standard using [32P]labeling based autoradiography relative to untreated control. The method in brief:
as §1

For data set [11], the system named is Cucurbita pepo. Put plainly: Genotoxicity in Cucurbita pepo (pumpkin) exposed to compound through spray 4 times over 2 weeks assessed as relative adduct level A5 measured per 10^9 nucleotides using HX-dG internal standard using [32P]labeling based autoradiography relative to untreated control. The method in brief:
as §1

The test system of data set [12] is Phaseolus vulgaris. The data set can be described thus: Genotoxicity in Phaseolus vulgaris (bush beans) exposed to compound through spray 4 times over 2 weeks assessed as relative adduct level A2 measured per 10^9 nucleotides using [32P]labeling based autoradiography relative to untreated control. The method in brief: as §1
For data set [13], the system named is Phaseolus vulgaris. Put plainly: Genotoxicity in Phaseolus vulgaris (bush beans) exposed to compound through spray 4 times over 2 weeks assessed as relative adduct level A3 measured per 10^9 nucleotides using HX-dG internal standard using [32P]labeling based autoradiography relative to untreated control. Summed up: as §1
The subject of data set [14] is Cucurbita pepo. The data set can be described thus: Genotoxicity in Cucurbita pepo (pumpkin) exposed to compound through spray 4 times over 2 weeks assessed as relative adduct level A2 measured per 10^9 nucleotides using HX-dG internal standard using [32P]labeling based autoradiography relative to untreated control. Summed up: as §1
The subject of data set [15] is Glycine max. The data set can be described thus: Genotoxicity in Glycine max (soybean) exposed to compound through spray 4 times over 2 weeks assessed as HNE-dG adducts using [32P]labeling based autoradiography (reference value: 34 cpm). Summed up:
as §1

Data set [16] concerns Phaseolus vulgaris. The data set can be described thus: Genotoxicity in Phaseolus vulgaris (bush beans) exposed to compound through spray 4 times over 2 weeks assessed as relative adduct level A1 measured per 10^9 nucleotides using HX-dG internal standard using [32P]labeling based autoradiography relative to untreated control. Summed up:
as §1

The subject of data set [17] is Cucurbita pepo. Put plainly: Genotoxicity inCucurbita pepo (pumpkin) exposed to compound through spray 4 times over 2 weeks assessed as relative adduct level A4 measured per 10^9 nucleotides using HX-dG internal standard using [32P]labeling based autoradiography relative to untreated control. The method in brief:
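Plants grown 2-6 weeks, groups of 2-4 sprayed four times over 2 weeks with label-rate formulations; water-sprayed controls. Leaf DNA kit-extracted. 10 µg DNA digested with micrococcal nuclease/spleen phosphodiesterase 4 h at 37 °C. NP1-enriched, then labeled with [γ-32P]ATP/T4 kinase 45 min at 37 °C. 2D PEI-cellulose TLC, imager readout. Samples spiked with 50 fmol HX-dG standard.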

Data set [18] concerns Cucurbita pepo. The data set can be described thus: Genotoxicity in Cucurbita pepo (pumpkin) exposed to compound through spray 4 times over 2 weeks assessed as relative adduct level A1 measured per 10^9 nucleotides using [32P]labeling based autoradiography relative to untreated control. The method in brief:
as §1

In data set [19] the test system is Glycine max. The data set can be described thus: Genotoxicity in Glycine max (soybean) exposed to compound through spray 4 times over 2 weeks assessed as relative adduct level A1 measured per 10^9 nucleotides using HX-dG internal standard using [32P]labeling based autoradiography relative to untreated control. The method in brief: as §1
Data set [20] deals with Cucumis sativus. Put plainly: Genotoxicity in Cucumis sativus (cucumber) exposed to compound through spray 4 times over 2 weeks assessed as relative adduct level A2 measured per 10^9 nucleotides using [32P]labeling based autoradiography relative to untreated control. Summed up: as §1
Data set [21] concerns Phaseolus vulgaris. The data set can be described thus: Genotoxicity in Phaseolus vulgaris (bush beans) exposed to compound through spray 4 times over 2 weeks assessed as relative adduct level A5 measured per 10^9 nucleotides using HX-dG internal standard using [32P]labeling based autoradiography relative to untreated control. The method in brief: as §1

With `N#Cc1c(Cl)c(Cl)c(Cl)c(C#N)c1Cl` [CHLOROTHALONIL], the Activity in the data set on Glycine max [1] was found to be 172; in the data set on Phaseolus vulgaris [2], 174; in the data set on Cucumis sativus [3], 229; with Vitis vinifera it was 9447 cpm; in the data set with Glycine max [4], 160; with Phaseolus vulgaris [5] it was 5697 cpm. Moreover, the Activity came to 26 in the data set on Cucurbita pepo [6]; 1409 with Cucurbita pepo [7]; 797 in the data set on Glycine max [8]; 145 with Phaseolus vulgaris [9]; 5420 cpm in the data set on Cucumis sativus [10]; 3195 cpm in the data set on Cucurbita pepo [11]. For the same compound, the Activity with Phaseolus vulgaris [12] was found to be 164; in the data set with Phaseolus vulgaris [13] it was 5038 cpm; with Cucurbita pepo [14], 1323 cpm; in the data set with Glycine max [15], 8163 cpm; in the data set on Phaseolus vulgaris [16], 5901 cpm; in the data set with Cucurbita pepo [17], 679 cpm. The Activity turned out to be 73 with Cucurbita pepo [18], 40547 cpm with Glycine max [19], 268 with Cucumis sativus [20] and 4410 cpm in the data set with Phaseolus vulgaris [21].
